Assay results published in ChEMBL document CHEMBL1138132, “Cyclic urea derivatives as potent NK1 selective antagonists. Part II: Effects of fluoro and benzylic methyl substitutions” (Bioorg Med Chem Lett, 2006).
Values after ≈ are worked out from the molar mass of the structure shown.

Legend:
Meriones unguiculatus [1] = experiment: Inhibition of Mongolian gerbil foot-tapping at 4 hr time point at 1 mg/kg, po; assay type: functional
How it was run: (§1)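 Female Mongolian gerbils dosed orally at 1 mg/kg in 0.4% methylcellulose in distilled water at set pretreatment times (2, 4 or 6 h) before icv injection of NK1 agonist GR73632 (3 pmol in 5 µl) under anesthesia. After recovery, animals were placed in clear boxes and duration of hind-foot tapping was timed over 5 min; expressed as % inhibition.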

Substance-P receptor [2] = biological target: T1, Substance-P receptor (Homo sapiens, UniProt P25103); experiment: Displacement of [3H]-Sar-Met Substance P from recombinant human NK1 receptor in CHO cells; assay type: cell-based
How it was run: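 Membranes from CHO cells expressing recombinant human NK1 receptor; [3H]-Sar-Met Substance P radioligand at concentrations near its experimentally derived Kd. Ki calculated by Cheng–Prusoff equation; values are the average of two or three independent determinations.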

Meriones unguiculatus [3] = experiment: Inhibition of Mongolian gerbil foot-tapping at 2 h time point at 1 mg/kg, po; assay type: functional; how it was run: as §1
Meriones unguiculatus [4] = experiment: Inhibition of Mongolian gerbil foot-tapping at 6 hr time point at 1 mg/kg, po; assay type: functional; how it was run: as §1
[5] = Oral bioavailability in rat; assay type: ADME, organism-based; settings: in vivo
[6] = Ratio of drug level in brain against plasma in Mongolian gerbil; assay type: ADME, organism-based, Meriones unguiculatus
[7] = Ratio of drug level in brain against plasma in rat; assay type: ADME, organism-based
Substance-P receptor [8] = biological target: T1, Substance-P receptor; settings: CHO, 3 uM
[9] = Solubility in pH 7.4 buffer; assay type: physicochemical

T1 sequence (P25103 whole entry): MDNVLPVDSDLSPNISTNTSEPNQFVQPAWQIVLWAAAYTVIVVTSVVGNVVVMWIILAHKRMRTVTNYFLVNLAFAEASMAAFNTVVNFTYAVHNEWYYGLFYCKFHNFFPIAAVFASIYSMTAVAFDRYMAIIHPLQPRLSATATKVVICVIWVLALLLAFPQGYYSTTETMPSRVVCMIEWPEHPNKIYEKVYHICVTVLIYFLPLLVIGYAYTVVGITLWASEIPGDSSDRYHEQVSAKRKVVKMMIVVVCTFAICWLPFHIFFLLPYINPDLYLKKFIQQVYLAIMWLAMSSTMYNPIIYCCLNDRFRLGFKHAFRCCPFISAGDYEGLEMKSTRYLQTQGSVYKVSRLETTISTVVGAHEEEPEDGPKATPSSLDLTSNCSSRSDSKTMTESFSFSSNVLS

Row | SMILES | inhibition in vivo at 1 mg/kg (Meriones unguiculatus [1]) | Ki (Substance-P receptor [2]) | inhibition in vivo at 1 mg/kg (Meriones unguiculatus [3]) | inhibition in vivo at 1 mg/kg (Meriones unguiculatus [4]) | further results
1 | C[C@@H](OC[C@@]1(c2ccc(F)cc2)CNC(=O)N1)c1cc(C(F)(F)F)cc(C(F)(F)F)c1 | 44% | 1.5 nM | 40% | 41% | 
2 | CN1CCC(N2CC(COCc3cc(C(F)(F)F)cc(C(F)(F)F)c3)(c3ccc(F)cc3)NC2=O)CC1 (stereo not drawn) | 0% | 0.4 nM | 3% |  | 
3 | CCN1C[C@@](CO[C@H](C)c2cc(C(F)(F)F)cc(C(F)(F)F)c2)(c2ccc(F)cc2)NC1=O | 0% | 0.8 nM | 9% |  | 
4 | O=C1NCC(COCc2cc(C(F)(F)F)cc(C(F)(F)F)c2)(c2ccc(F)cc2)N1 (stereo not drawn) |  | 4.5 nM |  |  | 
5 | C[C@@H](OC[C@@]1(c2ccc(F)cc2)CN(CC(N)=O)C(=O)N1)c1cc(C(F)(F)F)cc(C(F)(F)F)c1 | 20% | 0.4 nM | 14% |  | 
6 | CCN1C[C@@](CO[C@H](C)c2cc(C(F)(F)F)cc(C(F)(F)F)c2)(c2ccccc2)NC1=O | 46% | 1.7 nM | 45% |  | 
7 | O=C1NC[C@@](COCc2cc(C(F)(F)F)cc(C(F)(F)F)c2)(c2ccc(F)cc2)N1 | 55% | 2.7 nM | 22% | 51% | bioavailability [5]: 93%; Kp [6]: 16
8 | O=C1NC[C@@](COCc2cc(C(F)(F)F)cc(C(F)(F)F)c2)(c2ccccc2)N1 | 12% | 6 nM | 54% |  | Kp [7]: 4; Kp [6]: 18
9 | O=C1NC(COCc2cc(C(F)(F)F)cc(C(F)(F)F)c2)(c2ccc(F)cc2)CN1CCN1CCCC1 (stereo not drawn) | 0% |  | 2% | 0% | 
10 | C[C@H](OC[C@@]1(c2ccccc2)CNC(=O)N1)c1cc(C(F)(F)F)cc(C(F)(F)F)c1 |  | 93 nM |  |  | 
11 | O=C1NC(COCc2cc(C(F)(F)F)cc(C(F)(F)F)c2)(c2ccc(F)cc2)CN1C1CCNCC1 (stereo not drawn) | 0% | 0.9 nM | 0% |  | 
12 | C[C@@H](OC[C@]1(c2ccccc2)CNC(=O)N1)c1cc(C(F)(F)F)cc(C(F)(F)F)c1 |  | 41 nM |  |  | 
13 | C[C@@H](OC[C@@]1(c2ccccc2)CNC(=O)N1)c1cc(C(F)(F)F)cc(C(F)(F)F)c1 | 57% | 0.6 nM | 35% | 48% | bioavailability [5]: 100%; Kp [7]: 4.4; Kp [6]: 10
14 | C[C@H](OC[C@]1(c2ccccc2)CNC(=O)N1)c1cc(C(F)(F)F)cc(C(F)(F)F)c1 |  |  |  |  | inhibition (Substance-P receptor [8]): 22%
15 | CC(C)N1C[C@@](CO[C@H](C)c2cc(C(F)(F)F)cc(C(F)(F)F)c2)(c2ccccc2)NC1=O |  | 3.1 nM |  |  | 
16 | C[C@@H](OC[C@@]1(c2ccc(F)cc2)CN(C)C(=O)N1)c1cc(C(F)(F)F)cc(C(F)(F)F)c1 | 57% | 3.6 nM | 65% | 63% | solubility [9]: 3 µM (≈ 1.39 µg/mL)
17 | C[C@@H](OC[C@@]1(c2ccccc2)CN(C)C(=O)N1)c1cc(C(F)(F)F)cc(C(F)(F)F)c1 | 62% | 0.5 nM | 86% | 31% | 
18 | O=C1NC(COCc2cc(C(F)(F)F)cc(C(F)(F)F)c2)(c2ccc(F)cc2)CN1C1CCOCC1 (stereo not drawn) | 0% | 6.3 nM | 22% |  | 
19 | O=C1NC[C@](COCc2cc(C(F)(F)F)cc(C(F)(F)F)c2)(c2ccc(F)cc2)N1 |  | 89 nM |  |  | 
